Laboratory results taken from publication PMC8113979 (Inorganic chemistry, 2017).
Like-named read-outs stand apart in the source and are kept apart here.

How the values were obtained:
[1] = test system: MRC-5 (human lung fibroblast) cells; assay: MTT cytotoxicity assay in MRC-5 cells; assay type: cell-based; conditions: read-out: IC50 MRC-5 Normoxia, MRC-5 normal lung fibroblasts
[2] = test system: HeLa and A549 cell lines; assay type: cell-based, human
[3] = test system: A549 cells; assay: Cellular uptake of cobalt by GFAAS, normalised to protein; assay type: cell-based, human; conditions: A549, 100 μM complex, 24 h
[4] = test system: A549 (human lung cancer) cells; assay: MTT cytotoxicity assay in A549 cells; assay type: cell-based
[5] = test system: HeLa (human cervical cancer) cells; assay: MTT cytotoxicity assay in HeLa cells; assay type: cell-based; conditions: for IC50: Homo sapiens, HeLa
[6] = observed in other studies; cited from earlier work
[7] = N-methylimidazole challenge; assay type: physicochemical; conditions: 1 mM complex, 5 mM N-methylimidazole, pH 7.4 PBS, 37 °C, 24 h
Summary of the method: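 Complex at 1 mM final in pH 7.4 PBS with 5 mM N-methylimidazole as competing ligand. Analysed by RP-HPLC right after mixing, then again after 24 h at 37 °C. C18 column (250 × 4.6 mm, 5 μm), 1 mL/min, UV at 220 and 260 nm. Gradient: 10% MeOH/water with 0.1% TFA for 5 min, then linear to 100% MeOH (0.1% TFA) over 20 min. Starting, mono- and disubstituted species quantified from peak areas.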

[8] = Cyclic voltammetry in anhydrous DMF; assay type: physicochemical; conditions: vs SCE, glassy carbon, 0.10 M TBAP, 100 mV/s, 25 °C; for Epc, Co(III/II): irreversible peak potential
[9] = test system: hypoxic cells; conditions: uptake, hypoxia vs normoxia; cited from earlier work
[10] = value reported for the hypoxia-imaging agent; cited from earlier work
[11] = read-out: IC50 Without TM, A549, without tetrathiomolybdate

SMILES	IC50 [1] [µM]	% Disubstituted [7] [%]	% Intact [7] [%]	% Monosubstituted [7] [%]	E1/2,Co(II/I) [8]	Epc, Co(III/II) [8]	also measured
N.N.[Cl][Pt][Cl] [Cisplatin, cisplatin]	3.5 ± 1.2	–	–	–	–	–	difference in activity under hypoxic versus normoxic conditions [2]: no difference
O=[N+]([O-])[O-].O=[N+]([O-])[O-].[Co+2] [Co(NO3)2, reference compound]	> 500	–	–	–	–	–	Hypoxia/Normoxia Ratio of uptake [3]: 0.88 ± 0.09; Co/Protein (Hypoxia) [3]: 33 ± 3 pg/µg; Co/Protein (Normoxia) [3]: 37 ± 2 pg/µg
NC(=S)N/N=C/C=N/NC(N)=S [GTS, glyoxal bis(thiosemicarbazone)]	> 20	–	–	–	–	–	IC50 [4, 11]: 0.02 ± 0.01 µM
[SH-].[SH-].[S]=[Mo]=[S] [TM, tetrathiomolybdate]	–	–	–	–	–	–	effect on cell viability ([4]; A549, 5 μM concentration): a TM does not affect the cell viability at 5 μM concentration.
Nc1n[n+]([O-])c2ccccc2[n+]1[O-] [Tirapazamine]	–	–	–	–	–	–	hypoxia selectivity index ([5]; HeLa cells, in our lab): 3.3; IC50 ([5]; read-out: IC50 HeLa Hypoxia): 13 ± 4.2 µM; IC50 ([5]; read-out: IC50 HeLa Normoxia): 44 ± 19 µM; IC50 ([4]; Homo sapiens, A549, read-out: IC50 A549 Hypoxia): 11 ± 6.5 µM; IC50 ([4]; Homo sapiens, A549, read-out: IC50 A549 Normoxia): 60 ± 5.4 µM; typical hypoxia selectivity index [6]: 10
CC(=NN=C(N)[S-])C(C)=NN=C(N)[S-].NCc1ccccc1.NCc1ccccc1.O=[N+]([O-])[O-].[Co+3] [[Co(ATS)(BnA)2]^+]	–	93	0	7	−1.18 V	−0.83 V	–
CC(=NN=C(N)[S-])C(C)=NN=C(N)[S-].O=[N+]([O-])[O-].[Co+3].c1c[nH]cn1.c1c[nH]cn1 [[Co(ATS)(Im)2]^+]	–	46	11	43	−1.19 V	−0.86 V	–
CC(=NN=C(N)[S-])C(C)=NN=C(N)[S-].N.N.O=[N+]([O-])[O-].[Co+3] [[Co(ATS)(NH3)2]^+]	–	35	38	27	−1.18 V	−1.10 V	–
NC([S-])=NN=CC=NN=C(N)[S-].O=[N+]([O-])[O-].[Co+3].c1c[nH]cn1.c1c[nH]cn1 [[Co(GTS)(Im)2]^+]	> 250	58	6	–	–1.00 V	–0.72 V	IC50 [4, 11]: 2.6 ± 0.4 µM; Hypoxia/Normoxia Ratio of uptake [3]: 1.40 ± 0.09; Co/Protein (Hypoxia) [3]: 20 ± 1 pg/µg; Co/Protein (Normoxia) [3]: 15 ± 1 pg/µg
CC(C=NN=C(N)[S-])=NN=C(N)[S-].NCc1ccccc1.NCc1ccccc1.O=[N+]([O-])[O-].[Co+3] [[Co(PTS)(BnA)2]^+]	–	93	1	6	–1.14 V	–0.84 V	–
CC(C=NN=C(N)[S-])=NN=C(N)[S-].O=[N+]([O-])[O-].[Co+3].c1c[nH]cn1.c1c[nH]cn1 [[Co(PTS)(Im)2]^+]	–	54	7	39	–1.12 V	–0.84 V	–
CC(C=NN=C(N)[S-])=NN=C(N)[S-].N.N.O=[N+]([O-])[O-].[Co+3] [[Co(PTS)(NH3)2]^+]	–	22	56	22	–1.11 V	–0.92 V	–
CN=C([S-])N/N=C(C)/C(C)=N/NC([S-])=NC.[Cu+2] [[Cu(ATSM)]]	–	–	–	–	–	–	hypoxia selectivity [9]: 5 ×; reduction potential [10]: −0.59 V
